Measured values as given in PubChem BioAssay.
Calls of active or inactive are those of the source.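 Rule for the calls, unless noted: active = viability at or under a set limit in both replicates, limit being median viability minus 3 SD (cut at about 48% in these data, passing the limit was not always enough); inconclusive = at or under the limit in just one replicate; inactive = at or above the limit in both replicates.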

Assays:
[1] = SK-BR-3 cell growth inhibitors, pilot screen, 24 h, human (AID 572;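 active = viability at or below 10% of carrier control in both of two separate runs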;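 note: compound exposure lasted between 18 and 24 h rather than exactly 24 h; 100% = carrier-treated control wells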); conditions: SK-BR-3 viability, CellTiter-Glo luminescence, at 10 µM, stronger effect = lower value
[2] = HUVEC growth inhibition – cell-based, human, primary screen (AID 575;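 active = viability at or below 30% in both replicate assays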;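 note: 100% = median of untreated cell wells with 0.1% DMSO on each plate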); conditions: HUVEC proliferation, CellTiter-Glo luminescence, 72 h; at 10 µM; stronger effect = lower value
Summary of the method: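 Assay system: Primary human umbilical vein endothelial cells | Quantity: 1250 cells per well | Medium: Supplemented EBM, 2% fetal bovine serum | Detection: CellTiter-Glo luminescence measuring cellular ATP | Read-out: % viability vs DMSO wells | Plate: Collagen-coated 384-well format | Times: 72 h exposure, 37 °C, 5% CO2, 30 min RT equilibration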

[3] = growth inhibitors of H69AR lung tumor, primary screen, human, duplicate replicates (AID 580); conditions: H69AR lung tumor cells viability, ATP luminescence, 72 h; at 10 µM; stronger effect = lower value;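 note: 100% = mean luminescence of untreated wells and 0% = no signal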
[4] = reversal of MRP1-mediated doxorubicin resistance, pilot screen, H69AR cells, doxorubicin co-treatment (AID 601;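 active = viability loss from added drug above about 55%, and viability with drug at most 40%, in both replicates, limit read from the data, passing the limit was not always enough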); conditions: CellTiter-Glo, 72 h, at 10 µM; for differential viability (reversal): stronger effect = higher value
[5] = 384-well plate pilot, post-Golgi transport modulator project, inhibition of yeast transport mutant growth (AID 636; in the data active = inhibition above about 31%); conditions: absorbance 615 nm, about 18 h, stronger effect = higher value
[6] = growth suppression of yeast trafficking mutant, preliminary HTS, modulators of trafficking downstream of Golgi apparatus project, 1536-format plate, OD 615 nm (AID 637; in the data active = inhibition above about 30%); conditions: yeast transport mutant growth, absorbance 615 nm, 18 h; stronger effect = higher value
[7] = H69AR cells + 2 uM doxorubicin, measured here: viability with 2 uM doxorubicin, stronger effect = lower value
[8] = H69AR cells, compound alone cytotoxicity

CC(C)CN(C(=O)c1ccc(=O)n(C)n1)c1nc2ccccc2s1
viability [1]: 94% (inactive)
viability [2]: 107% (inactive)
viability [3]: 90.2% (inactive)
differential viability (reversal) ([4]; H69AR cells + 2 uM doxorubicin): 4.96% (inactive)
viability [4, 7]: 85.2%
viability [4, 8]: 90.2%
inhibition [5]: -1.08% (inactive)
inhibition [6]: 1.09% (inactive)

COc1ccc(C/C(O)=C(\C#N)c2nc3ccccc3s2)cc1
viability [1]: 86% (inactive)
viability [2]: 48.8% (inactive)
viability [3]: 83.1% (inactive)
differential viability (reversal) ([4]; H69AR cells + 2 uM doxorubicin): -8.21% (inactive)
viability [4, 7]: 91.3%
viability [4, 8]: 83.1%
inhibition [5]: -2.93% (inactive)
inhibition [6]: 0.36% (inactive)

COc1ccc(-c2ccc(-c3noc(-c4ccccc4)n3)c(OC)n2)cc1
viability [1]: 103% (inactive)
viability [2]: 68.3% (inactive)
viability [3]: 88% (inactive)
differential viability (reversal) ([4]; H69AR cells + 2 uM doxorubicin): 3.25% (inactive)
viability [4, 7]: 84.7%
viability [4, 8]: 88%
inhibition [5]: -8.51% (inactive)
inhibition [6]: -10.2% (inactive)

CC(=O)Nc1ccccc1O
viability [1]: 111% (inactive)
viability [2]: 102% (inactive)
viability [3]: 96.1% (inactive)
differential viability (reversal) ([4]; H69AR cells + 2 uM doxorubicin): 0.37% (inactive)
viability [4, 7]: 95.7%
viability [4, 8]: 96.1%
inhibition [5]: -0.13% (inactive)
inhibition [6]: 4.5% (inactive)

C[C@H](CS)C(=O)N1CCC[C@H]1C(=O)O
viability [1]: 93% (inactive)
viability [2]: 92.7% (inactive)
viability [3]: 99.8% (inactive)
differential viability (reversal) ([4]; H69AR cells + 2 uM doxorubicin): 8.21% (inactive)
viability [4, 7]: 91.6%
viability [4, 8]: 99.8%
inhibition [5]: -2.47% (inactive)
inhibition [6]: 2.83% (inactive)

CC(=O)NCCC(=O)Nc1ccc(C)c(F)c1
viability [1]: 110% (inactive)
viability [2]: 110% (inactive)
viability [3]: 91.4% (inactive)
differential viability (reversal) ([4]; H69AR cells + 2 uM doxorubicin): -17% (inactive)
viability [4, 7]: 108%
viability [4, 8]: 91.4%
inhibition [5]: -2.05% (inactive)
inhibition [6]: 3.09% (inactive)

COCCc1ccc(OCC(O)CNC(C)C)cc1 (configuration not stated)
viability [1]: 117% (inactive)
viability [2]: 70.4% (inactive)
viability [3]: 98.3% (inactive)
differential viability (reversal) ([4]; H69AR cells + 2 uM doxorubicin): -7.28% (inactive)
viability [4, 7]: 106%
viability [4, 8]: 98.3%
inhibition [5]: -2.86% (inactive)
inhibition [6]: 1.33% (inactive)

COc1ccc(C(=O)Nc2nc(C)c(C(=O)N(C)C)s2)cc1OC
viability [1]: 70% (inactive)
viability [2]: 91% (inactive)
viability [3]: 94.9% (inactive)
differential viability (reversal) ([4]; H69AR cells + 2 uM doxorubicin): 10.6% (inactive)
viability [4, 7]: 84.3%
viability [4, 8]: 94.9%
inhibition [5]: -8.63% (inactive)
inhibition [6]: 4.52% (inactive)

COc1ccc(OC)c(NC(=O)C23CCC(C)(C(=O)C2)C3(C)C)c1 (configuration not stated)
viability [1]: 72% (inactive)
viability [2]: 101% (inactive)
viability [3]: 102% (inactive)
differential viability (reversal) ([4]; H69AR cells + 2 uM doxorubicin): -0.69% (inactive)
viability [4, 7]: 103%
viability [4, 8]: 102%
inhibition [5]: -6.3% (inactive)
inhibition [6]: -2.73% (inactive)

CCC[C@@H]1C[C@@H](C(=O)N[C@H]([C@@H](C)O)[C@H]2O[C@H](SC)[C@H](O)[C@@H](O)C2O)N(C)C1 (some centres not stated)
viability [1]: 128% (inactive)
viability [2]: 94.7% (inactive)
viability [3]: 89.7% (inactive)
differential viability (reversal) ([4]; H69AR cells + 2 uM doxorubicin): 9.67% (inactive)
viability [4, 7]: 80%
viability [4, 8]: 89.7%
inhibition [5]: 0.52% (inactive)
inhibition [6]: 15.7% (inactive)

N/C(=N/O)c1nc(N2CCCCC2)nc(N2CCCCC2)n1
viability [1]: 115% (inactive)
viability [2]: 80.5% (inactive)
viability [3]: 94.9% (inactive)
differential viability (reversal) ([4]; H69AR cells + 2 uM doxorubicin): -0.21% (inactive)
viability [4, 7]: 95.1%
viability [4, 8]: 94.9%
inhibition [5]: -0.65% (inactive)
inhibition [6]: -0.98% (inactive)

Cc1nnc(SCc2nnc(-c3ccccc3Br)o2)n1-c1ccccc1
viability [1]: 86% (inactive)
viability [2]: 87.5% (inactive)
viability [3]: 90.2% (inactive)
differential viability (reversal) ([4]; H69AR cells + 2 uM doxorubicin): -3.37% (inactive)
viability [4, 7]: 93.6%
viability [4, 8]: 90.2%
inhibition [5]: 0.41% (inactive)
inhibition [6]: 0% (inactive)

OCC(O)CN1CCN(c2ccccc2)CC1 (configuration not stated)
viability [1]: 119% (inactive)
viability [2]: 100% (inactive)
viability [3]: 92.9% (inactive)
differential viability (reversal) ([4]; H69AR cells + 2 uM doxorubicin): -1.6% (inactive)
viability [4, 7]: 94.5%
viability [4, 8]: 92.9%
inhibition [5]: 1.95% (inactive)
inhibition [6]: 3.83% (inactive)

Cc1cc(O)c(NC(=O)c2ccc(Br)o2)cc1C
viability [1]: 98% (inactive)
viability [2]: 71% (inactive)
viability [3]: 73.2% (inactive)
differential viability (reversal) ([4]; H69AR cells + 2 uM doxorubicin): -15% (inactive)
viability [4, 7]: 88.2%
viability [4, 8]: 73.2%
inhibition [5]: -6.08% (inactive)
inhibition [6]: 1.5% (inactive)

CCOC(=O)C1CCN(C(=O)CCCCn2c(=O)[nH]c3ccccc3c2=O)CC1
viability [1]: 90% (inactive)
viability [2]: 114% (inactive)
viability [3]: 101% (inactive)
differential viability (reversal) ([4]; H69AR cells + 2 uM doxorubicin): 6.14% (inactive)
viability [4, 7]: 94.9%
viability [4, 8]: 101%
inhibition [5]: 3.77% (inactive)
inhibition [6]: 2.62% (inactive)

CC(C)n1nc(C(=O)Nc2nc3ccc(S(C)(=O)=O)cc3s2)c2ccccc2c1=O
viability [1]: 87% (inactive)
viability [2]: 86.1% (inactive)
viability [3]: 67.8% (inactive)
differential viability (reversal) ([4]; H69AR cells + 2 uM doxorubicin): -4.21% (inactive)
viability [4, 7]: 72%
viability [4, 8]: 67.8%
inhibition [5]: -4.86% (inactive)
inhibition [6]: 2.73% (inactive)

Nc1nc(N)c2nc(-c3ccccc3)c(N)nc2n1
viability [1]: 128% (inactive)
viability [2]: 90.5% (inactive)
viability [3]: 73.3% (inactive)
differential viability (reversal) ([4]; H69AR cells + 2 uM doxorubicin): -4.71% (inactive)
viability [4, 7]: 78%
viability [4, 8]: 73.3%
inhibition [5]: -2.08% (inactive)
inhibition [6]: 1.5% (inactive)

c1ccc2c(c1)CCCC2C1=NCCN1 (configuration not stated)
viability [1]: 100% (inactive)
viability [2]: 84.6% (inactive)
viability [3]: 95.3% (inactive)
differential viability (reversal) ([4]; H69AR cells + 2 uM doxorubicin): 6.75% (inactive)
viability [4, 7]: 88.6%
viability [4, 8]: 95.3%
inhibition [5]: -2.6% (inactive)
inhibition [6]: 1% (inactive)

N#Cc1c(N)n(CCOC(=O)c2cccc(Br)c2)c2nc3ccccc3nc12
viability [1]: 111% (inactive)
viability [2]: 75.6% (inactive)
viability [3]: 96.4% (inactive)
differential viability (reversal) ([4]; H69AR cells + 2 uM doxorubicin): 3.64% (inactive)
viability [4, 7]: 92.8%
viability [4, 8]: 96.4%
inhibition [5]: -10.1% (inactive)
inhibition [6]: 3.55% (inactive)

CN(C)c1nc(Oc2ccc(N)cc2)nc(N(C)C)n1
viability [1]: 97% (inactive)
viability [2]: 86.2% (inactive)
viability [3]: 90.1% (inactive)
differential viability (reversal) ([4]; H69AR cells + 2 uM doxorubicin): -6.47% (inactive)
viability [4, 7]: 96.6%
viability [4, 8]: 90.1%
inhibition [5]: -7.73% (inactive)
inhibition [6]: -2% (inactive)

CCOc1ccc(NS(=O)(=O)c2ccc(OCC(=O)N3CCCC3)cc2)cc1
viability [1]: 92% (inactive)
viability [2]: 102% (inactive)
viability [3]: 88.7% (inactive)
differential viability (reversal) ([4]; H69AR cells + 2 uM doxorubicin): 3.44% (inactive)
viability [4, 7]: 85.2%
viability [4, 8]: 88.7%
inhibition [5]: 1.51% (inactive)
inhibition [6]: -4.84% (inactive)

CC(=O)N1CCc2cc(S(=O)(=O)NCCC(=O)NC3CCCc4ccccc43)ccc21 (configuration not stated)
viability [1]: 113% (inactive)
viability [2]: 112% (inactive)
viability [3]: 88.9% (inactive)
differential viability (reversal) ([4]; H69AR cells + 2 uM doxorubicin): -1.16% (inactive)
viability [4, 7]: 90%
viability [4, 8]: 88.9%
inhibition [5]: -4% (inactive)
inhibition [6]: -3.27% (inactive)

CC(=O)Nc1c(I)c(NC(C)=O)c(I)c(C(=O)O)c1I
viability [1]: 89% (inactive)
viability [2]: 98.4% (inactive)
viability [3]: 103% (inactive)
differential viability (reversal) ([4]; H69AR cells + 2 uM doxorubicin): 1.03% (inactive)
viability [4, 7]: 102%
viability [4, 8]: 103%
inhibition [5]: -0.13% (inactive)
inhibition [6]: -3% (inactive)

O=C(NC1=NCCS1)c1ccc2c(c1)C(=O)N(Cc1ccco1)C2=O
viability [1]: 85% (inactive)
viability [2]: 94% (inactive)
viability [3]: 93.6% (inactive)
differential viability (reversal) ([4]; H69AR cells + 2 uM doxorubicin): 1.83% (inactive)
viability [4, 7]: 91.8%
viability [4, 8]: 93.6%
inhibition [5]: -7.26% (inactive)
inhibition [6]: 4.73% (inactive)
